GASC1 inh – inhibitors of human demethylase GASC-1 KDM4C; GST-KDM4C 2-372, H3K9me3 peptide, LANCE TR-FRET; Q9H3R0; inhibition, % at 12.5 µM; 96,000 compounds, 0.15% hits; AID 720574;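 active = mean replicate inhibition above about 25%, with at least 55% of replicates also reaching it, limit read from the data, passing the limit was not always enough; inconclusive = only one of those two conditions met; inactive = neither condition met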
Target sequence (Q9H3R0 2-372 limits assumed): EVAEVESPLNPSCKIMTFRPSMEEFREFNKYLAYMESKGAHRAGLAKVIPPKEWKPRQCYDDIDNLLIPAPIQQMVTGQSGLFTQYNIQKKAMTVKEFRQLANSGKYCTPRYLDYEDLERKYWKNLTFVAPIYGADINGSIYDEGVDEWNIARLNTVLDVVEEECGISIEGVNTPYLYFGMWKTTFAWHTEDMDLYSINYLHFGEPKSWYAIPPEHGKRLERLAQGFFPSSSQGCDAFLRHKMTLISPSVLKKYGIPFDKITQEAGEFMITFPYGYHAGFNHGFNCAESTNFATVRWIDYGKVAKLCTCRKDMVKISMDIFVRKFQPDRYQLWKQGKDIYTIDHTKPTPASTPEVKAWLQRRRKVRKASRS
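Material: GST-tagged GASC-1 (JMJD2C) catalytic fragment, aa 2-372. Input: enzyme final amount 10 nM. Medium: HEPES buffer, pH 7.5, plus ascorbate. Reagent: H3K9me3 peptide substrate, Fe(II), 2-oxoglutarate. Doses: single dose. Times: reaction 30 min RT, detection step 1 h RT. Measured by: LANCE TR-FRET. Evaluation: Fall in 671/618 emission ratio as inhibition.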
Pf Dd2 inh – blocks growth of Plasmodium falciparum Dd2 parasites; AID 1159554; activity change, % at 10 µM; 94,000 compounds, 2.3% hits; P. falciparum Dd2 growth, SYBR Green, 72 h; active compounds read low; in the data active = activity change below about -80%; inconclusive = no clear call, values can overlap the other calls
T cruzi growth-1 – inhibitors of T. cruzi proliferation; T. cruzi beta-gal in NIH3T3, GalScreen luminescence, 90 h; inhibition, % at 8.34 µM; 77,000 compounds, 5.9% hits; AID 624255;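 active = mean inhibition above about 93%, with at least 55% of replicates each passing it, limit read from the data, passing the limit was not always enough; inconclusive = only one of those two conditions holds; inactive = neither condition holds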
IDH1 R132H inh – blocks human IDH1 R132H reductase activity. O75874. diaphorase/resazurin fluorescence, 60 min. inhibition, % at 10 µM. 70,000 compounds, 0.18% hits. AID 624101; in the data active = inhibition above about 34%; inconclusive = no clear call, values can overlap the other calls; inactive = below about 11%
T cruzi growth-2 – Trypanosoma cruzi proliferation inhibition; T. cruzi beta-gal in NIH3T3, GalScreen luminescence, 90 h; 5,600 compounds, 72% hits; inhibition, % at 8.35 µM; shares compounds with T cruzi growth-1;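 active = mean replicate inhibition above about 95% and at least 55% of replicates individually reaching it, limit read from the data; inconclusive = only one of the two criteria is met; inactive = neither criterion is met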
T cruzi growth-3 – Trypanosoma cruzi proliferation inhibition | shares compounds with T cruzi growth-1 | T. cruzi beta-gal in NIH3T3, GalScreen luminescence, 90 h | inhibition, % at 2.09 µM | 5,600 compounds, 21% hits | AID 651740;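 active = mean inhibition above about 95%, with at least 55% of replicates also reaching it, limit read from the data; inconclusive = meets just one of the two conditions; inactive = meets neither condition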
3T3 cytotox – cytotoxicity in mouse NIH/3T3 fibroblasts; shares compounds with T cruzi growth-1; NIH/3T3 viability, CellTiter-Glo ATP luminescence, 90 h; cytotoxicity (signal decrease), % at 8.35 µM; 5,600 compounds, 14% hits; AID 651742;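 active = mean signal decrease across replicates above about 35% based on untreated-well scatter, with enough replicates individually passing, limit read from the data; inconclusive = no rule stated though some were filed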
3T3 cytotox 2 – cytotoxicity in mouse NIH/3T3 fibroblasts; shares compounds with T cruzi growth-1; NIH/3T3 viability, CellTiter-Glo ATP luminescence, 90 h; inhibition, % at 24.9 µM; 5,600 compounds, 56% hits; AID 651744;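 active = mean loss of cell viability signal at or above a set limit, and enough replicates individually reaching it; inconclusive = meets only the mean limit or only the replicate share; inactive = meets neither condition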
Numbers stand for hits; n = inactive; u = inconclusive; x = no result shown. Rows were chosen to be rich in hits. Some 5.8% of all compounds tested hit in one or more screens of this group.

SMILES	GASC1 inh	Pf Dd2 inh	T cruzi growth-1	IDH1 R132H inh	T cruzi growth-2	T cruzi growth-3	3T3 cytotox	3T3 cytotox 2
C[C@@H]1CCCCO[C@@H](CN(C)Cc2ccc(C(=O)O)cc2)[C@@H](C)CN([C@@H](C)CO)C(=O)c2cc(NC(=O)C3CCCCC3)ccc2O1	n	n	n	n	x	x	x	x
C[C@H](CO)N1C[C@H](C)[C@@H](CN(C)Cc2ccc(Oc3ccccc3)cc2)Oc2ccc(NC(=O)Nc3cccc4ccccc34)cc2C1=O	n	n	117.1	x	99.0	n	u	n
C[C@H]1CCCCO[C@H](CN(C)S(=O)(=O)c2cccs2)[C@@H](C)CN([C@@H](C)CO)C(=O)c2cc(NC(=O)C3CCCCC3)ccc2O1	n	n	n	x	x	x	x	x
COc1ccc(S(=O)(=O)N2CC[C@@H]3[C@H]2c2cc(C#Cc4cccnc4)ccc2N[C@@H]3CO)cc1	n	n	n	x	x	x	x	x
C[C@@H]1CN([C@@H](C)CO)C(=O)Cc2cc(NC(=O)Nc3ccc(F)cc3)ccc2O[C@@H]1CN(C)S(=O)(=O)c1cn(C)cn1	n	n	n	n	x	x	x	x
C[C@H]1CN([C@@H](C)CO)C(=O)CCCn2nncc2CO[C@@H]1CN(C)Cc1ccc(C(=O)O)cc1	n	x	x	n	x	x	x	x
C[C@H]1CN([C@@H](C)CO)S(=O)(=O)c2ccc(C#Cc3ccccn3)cc2O[C@@H]1CN(C)Cc1cccc(F)c1	n	n	126.5	x	97.9	n	n	69.9
CO[C@@H]1CN(C)C(=O)c2ccc(NC(=O)C3CC3)cc2OC[C@@H](C)N(C(=O)c2ccccn2)C[C@@H]1C	n	n	n	n	x	x	x	x
CC(=O)N(C)C[C@@H]1Oc2cc(C#Cc3ccccc3F)ccc2S(=O)(=O)N([C@H](C)CO)C[C@H]1C	n	n	n	n	x	x	x	x
Cc1ccc(S(=O)(=O)N(C)C[C@@H]2OCCCC[C@H](C)Oc3ccc(NS(=O)(=O)c4cccs4)cc3C(=O)N([C@H](C)CO)C[C@H]2C)cc1	n	n	117.7	n	105.0	n	n	n
COc1ccc(S(=O)(=O)N(C)C[C@@H]2OCCCC[C@@H](C)Oc3ccc(NC(=O)Nc4ccccc4)cc3C(=O)N([C@@H](C)CO)C[C@H]2C)cc1	n	n	u	n	111	n	n	n
CCCN(C)C[C@@H]1Oc2cc(C#CC3CCCC3)ccc2S(=O)(=O)N([C@@H](C)CO)C[C@H]1C	n	n	103	n	108	n	39	104
OC[C@H]1[C@H](c2ccc(C#Cc3ccccc3F)cc2)[C@@H]2CN(CC3CCOCC3)CCCCN12	n	n	u	x	106.1	n	41.1	105.6
C[C@@H]1CN([C@H](C)CO)S(=O)(=O)c2ccc(C#Cc3ccc(F)cc3)cc2O[C@H]1CN(C)C(=O)NC1CCCC1	n	n	n	n	x	x	x	x
CNC[C@@H]1Oc2cc(C#Cc3ccccc3)ccc2S(=O)(=O)N([C@@H](C)CO)C[C@H]1C	n	n	x	n	x	x	x	x
COc1ccc2c3c(n(C)c2c1)[C@H](CO)N(C(=O)C1CCC1)CC31CN(Cc2cccc(F)c2)C1	n	n	x	x	x	x	x	x
C/C=C/c1ccc([C@H]2[C@@H](CO)N(C(=O)NC(C)C)[C@@H]2CNC(C)=O)cc1	n	n	x	x	x	x	x	x
Cc1noc(C)c1C(=O)N(C)C[C@H]1OCc2ccccc2-c2ccccc2C(=O)N([C@H](C)CO)C[C@H]1C	n	n	u	x	n	n	n	n
C[C@@H]1CN([C@@H](C)CO)C(=O)c2cc(C#CC3CCCC3)cnc2O[C@H]1CN(C)S(=O)(=O)c1cccc(F)c1	n	n	115	n	103	n	n	86
Cc1ccccc1-c1ccc([C@H]2[C@@H](CO)N3CCCCN(C(=O)c4cccnc4)C[C@H]23)cc1	n	n	99	x	97	n	n	n
